Test results from ChEMBL document CHEMBL1134897, “C-3 Amido-indole cannabinoid receptor modulators” (Bioorg Med Chem Lett, 2002).

target: Cannabinoid receptor (Homo sapiens) (UniProt P34972+P21554); test: Ratio of binding affinity of the CB1 receptor to that of CB2 receptor; NT means not tested; format: protein assay
In short: (§1)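 Membranes (50 µg) from CHO-K1 cells expressing human CB2 or CB1. Tracer is [5,7-3H]WIN 55,212-2 mesylate for CB2 and CP55,940 for CB1, routinely at 10 nM. Incubated with test compound in HEPES pH 7.4 buffer (EDTA, MgCl₂, 0.3% BSA) for 2 h at room temperature with shaking. Bound label is collected by filtration and counted by scintillation. Single-point values are % inhibition at […] test compound.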

Sequence of Cannabinoid receptor (Homo sapiens) (P21554 whole entry, looked up): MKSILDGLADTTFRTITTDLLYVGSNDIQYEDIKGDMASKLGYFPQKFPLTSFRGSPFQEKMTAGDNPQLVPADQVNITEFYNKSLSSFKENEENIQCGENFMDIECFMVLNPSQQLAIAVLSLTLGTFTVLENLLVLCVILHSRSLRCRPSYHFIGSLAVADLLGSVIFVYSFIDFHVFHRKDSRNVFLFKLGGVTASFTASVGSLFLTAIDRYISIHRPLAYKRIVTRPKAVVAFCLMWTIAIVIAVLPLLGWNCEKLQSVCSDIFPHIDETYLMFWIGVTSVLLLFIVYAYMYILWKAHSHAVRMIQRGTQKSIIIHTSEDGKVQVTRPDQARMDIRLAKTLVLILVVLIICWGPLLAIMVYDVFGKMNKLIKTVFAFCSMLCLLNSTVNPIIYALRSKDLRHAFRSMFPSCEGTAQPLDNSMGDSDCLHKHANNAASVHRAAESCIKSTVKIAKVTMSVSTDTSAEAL
Sequence of Cannabinoid receptor (Homo sapiens) (P34972 whole entry, looked up): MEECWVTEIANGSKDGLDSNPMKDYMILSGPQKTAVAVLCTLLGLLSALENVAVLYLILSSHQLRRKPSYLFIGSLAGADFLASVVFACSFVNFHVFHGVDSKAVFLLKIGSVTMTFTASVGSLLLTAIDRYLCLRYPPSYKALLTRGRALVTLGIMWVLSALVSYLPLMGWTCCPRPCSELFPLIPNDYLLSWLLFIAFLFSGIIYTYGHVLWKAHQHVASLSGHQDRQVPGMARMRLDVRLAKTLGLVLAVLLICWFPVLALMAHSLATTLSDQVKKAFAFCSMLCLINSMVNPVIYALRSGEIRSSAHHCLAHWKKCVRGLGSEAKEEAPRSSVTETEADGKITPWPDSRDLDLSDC

How did the Ratio turn out when `CCCCCOc1cc(/C=C/C(=O)N[C@@H](Cc2ccccc2)C(=O)OC)ccc1OC` was run?
The Ratio was 0.59.

target: T1, Cannabinoid receptor 2 (Homo sapiens, UniProt P34972); test: Displacement of WIN-55212-2-Mesylate [573H] from human CB2 receptor expressed in CHO cells at 100 nM; format: cell-based; in short: as §1
T1 sequence (P34972 whole entry): as the sequence (P34972 whole entry, looked up) above

How did the inhibition turn out when `COc1ccc(Br)c2c(C(=O)N[C@@H]3C4(C)CCC(C4)C3(C)C)c(C)n(CCN3CCOCC3)c12` (some centres undefined) was run?
Its inhibition is 42%.

With `COc1cc(OC)c2c(c1)c(C(=O)N[C@@H]1C3(C)CCC(C3)C1(C)C)c(C)n2CCN1CCOCC1` (some centres undefined) as the molecule, how does the inhibition read?
Its inhibition is 0%.

How did the inhibition turn out when `COc1cccc2c(C(=O)N[C@@H](Cc3ccccc3)C(=O)N(C)C)c(C)n(CCN3CCOCC3)c12` was run?
The inhibition was 29%.

`COc1ccc(Cl)c2c(C(=O)N[C@@H]3C4(C)CCC(C4)C3(C)C)c(C)n(CCN3CCOCC3)c12` (some centres undefined) was tested. Which inhibition did it give?
Its inhibition is 11%.

`COC[C@H](Cc1ccccc1)NC(=O)c1c(C)n(CCN2CCOCC2)c2c(OC)cccc12` was tested. Which inhibition did it give?
The inhibition was 6%.

Which inhibition does the source give for `COc1ccc2c(C(=O)N[C@@H]3C4(C)CCC(C4)C3(C)C)c(C)n(CCN3CCOCC3)c2c1OC` (some centres undefined) here?
Its inhibition is 0%.

Which inhibition does the source give for `COc1cccc2c(C(=O)N[C@@H](Cc3ccccc3)c3cc[nH]n3)c(C)n(CCN3CCOCC3)c12` here?
Its inhibition is 7%.

For `CC[C@H](Cc1ccccc1)NC(=O)c1c(C)n(CCN2CCOCC2)c2c(OC)cccc12`, which inhibition is on record?
Its inhibition is 18%.

`COc1c(Cl)ccc2c(C(=O)N[C@@H]3C4(C)CCC(C4)C3(C)C)c(C)n(CCN3CCOCC3)c12` (some centres undefined) was tested. Which inhibition did it give?
The inhibition was 15%.

`COc1ccc(C#N)c2c(C(=O)N[C@@H]3C4(C)CCC(C4)C3(C)C)c(C)n(CCN3CCOCC3)c12` (some centres undefined) was tested. Which inhibition did it give?
The inhibition was 33%.

`CCCc1c(C(=O)N[C@@H]2C3(C)CCC(C3)C2(C)C)c2cccc(OC)c2n1CCN1CCOCC1` (some centres undefined) was tested. Which inhibition did it give?
The inhibition was 6%.

How did the inhibition turn out when `COc1cccc2c(C(=O)N[C@H](C#N)Cc3ccccc3)c(C)n(CCN3CCOCC3)c12` was run?
The inhibition was 18%.

For `COc1cccc2c(C(=O)NC3C4(C)CCC(C4)C3(C)C)c(C)n(CCN3CCCC3)c12` (centres undefined), which inhibition is on record?
The inhibition was 25%.

target: T2, Cannabinoid receptor 1 (Homo sapiens, UniProt P21554); test: Binding affinity against human Cannabinoid receptor 1 expressed in CHO cells by using CP-55940 as Radioactive tracer at 1 uM; format: cell-based
T2 sequence (P21554 whole entry): as the sequence (P21554 whole entry, looked up) above

For `CCCCCOc1cc(/C=C/C(=O)N[C@@H](Cc2ccccc2)C(=O)OC)ccc1OC`, which inhibition is on record?
Its inhibition is 51%.

target: T2, Cannabinoid receptor 1; test: Binding affinity against human Cannabinoid receptor 1 expressed in CHO cells by using CP-55940 as Radioactive tracer; format: cell-based

With `CCCCCOc1cc(/C=C/C(=O)N[C@@H](Cc2ccc(O)cc2)C(=O)OC)ccc1OC` as the molecule, how does the Ki read?
Its Ki is 5700 nM.

`COC(=O)[C@H](Cc1ccccc1)NC(=O)c1c(C)n(CCN2CCOCC2)c2c(OC)cccc12` was tested. Which Ki did it give?
Its Ki is 4000 nM.

target: T1, Cannabinoid receptor 2; test: Binding affinity against human Cannabinoid receptor 2 expressed in CHO cells by using WIN-55212-2 Mesylate [573H] as Radioactive tracer; format: cell-based
In short: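 Membranes (50 µg) from CHO-K1 cells expressing human CB2 or CB1. Incubated with test compound in HEPES pH 7.4 buffer (EDTA, MgCl₂, 0.3% BSA) for 2 h at room temperature with shaking. Bound label is collected by filtration and counted by scintillation.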

`CCCCCOc1cc(/C=C/C(=O)N[C@@H](Cc2ccc(O)cc2)C(=O)OC)ccc1OC` was tested. Which Ki did it give?
Its Ki is 120 nM.

Which Ki does the source give for `CCCCCOc1cc(/C=C/C(=O)N[C@@H](Cc2ccccc2)C(=O)OC)ccc1OC` here?
Its Ki is 86 nM.

How did the Ki turn out when `COC(=O)[C@H](Cc1ccccc1)NC(=O)c1c(C)n(CCN2CCOCC2)c2c(OC)cccc12` was run?
Its Ki is 8 nM.

organism: Mus musculus; test: Inhibition of LPS-induced nuclear factor-kappa B (NFkB) activation and TNF production in mouse; format: functional, organism-based
In short: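 Female Balb/c mice, 6–8 weeks old, n=8 per group, received LPS (E. coli 0111:B4) at 50 ug/kg i.p. in sterile saline. Blood was taken 90 min later and serum TNF-α measured by ELISA. Compound was dosed i.v. or orally, as solutions in various vehicles, before or at the time of LPS injection.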

With `Cc1c(C(=O)c2cccc3ccccc23)c2cccc3c2n1[C@H](CN1CCOCC1)CO3` [WIN-552122] as the molecule, how does the IC50 read?
The IC50 was 8000 nM.

With `COC(=O)[C@H](Cc1ccccc1)NC(=O)c1c(C)n(CCN2CCOCC2)c2c(OC)cccc12` as the molecule, how does the IC50 read?
Its IC50 is 12000 nM.

target: T1, Cannabinoid receptor 2; test: Binding affinity against human CB2 receptor expressed in CHO cells by using WIN-55212-2 Mesylate [573H] as Radioactive tracer; format: cell-based; in short: as §1

`COc1cccc2c(C(=O)NC3C(C)(C)[C@@H]4CC[C@@]3(C)C4)c(C)n(CCCN3CCOCC3)c12` (some centres undefined) was tested. Which Ki did it give?
Its Ki is 25 nM.

How did the Ki turn out when `COc1cccc2c(C(=O)N[C@H]3C4(C)CCC(C4)C3(C)C)c(C)n(CCN3CCOCC3)c12` (some centres undefined) was run?
The Ki was 30 nM.

For `COc1cc(F)cc2c(C(=O)N[C@H]3C4(C)CCC(C4)C3(C)C)c(C)n(CCN3CCOCC3)c12` (some centres undefined), which Ki is on record?
Its Ki is 18 nM.

With `COc1cccc2c(C(=O)NC3C4(C)CCC(C4)C3(C)C)cn(CCN3CCOCC3)c12` (centres undefined) as the molecule, how does the Ki read?
The Ki was 12 nM.

With `COc1cccc2c(C(=O)NC3CC(C)(C)CCC3(C)C)c(C)n(CCN3CCOCC3)c12` (centres undefined) as the molecule, how does the Ki read?
Its Ki is 38 nM.

`CCCCCn1c(C)c(C(=O)NC2C(C)(C)[C@@H]3CC[C@@]2(C)C3)c2cccc(OC)c21` (some centres undefined) was tested. Which Ki did it give?
Its Ki is 5 nM.

`CCC(=O)[C@H](Cc1ccccc1)NC(=O)c1c(C)n(CCN2CCOCC2)c2c(OC)cccc12` was tested. Which Ki did it give?
Its Ki is 24 nM.

`COc1cccc2c(C(=O)NC3CCCC3(C)C)c(C)n(CCN3CCOCC3)c12` (centres undefined) was tested. Which Ki did it give?
The Ki was 205 nM.

Which Ki does the source give for `COc1cccc2c(C(=O)N[C@@H](Cc3ccccc3)c3ccno3)c(C)n(CCN3CCOCC3)c12` here?
The Ki was 169 nM.

Which Ki does the source give for `COC(=O)[C@H](Cc1cccs1)NC(=O)c1c(C)n(CCN2CCOCC2)c2c(OC)cccc12` here?
The Ki was 12 nM.

With `COc1cccc2c(C(=O)N[C@@H](Cc3ccccc3)c3ccon3)c(C)n(CCN3CCOCC3)c12` as the molecule, how does the Ki read?
The Ki was 235 nM.

How did the Ki turn out when `COC(=O)[C@H](Cc1cscn1)NC(=O)c1c(C)n(CCN2CCOCC2)c2c(OC)cccc12` was run?
Its Ki is 20 nM.

With `COC(=O)[C@H](Cc1ccccc1)NC(=O)c1c(C)n(CCN2CCOCC2)c2ccccc12` as the molecule, how does the Ki read?
The Ki was 250 nM.

How did the Ki turn out when `COc1cccc2c(C(=O)NC3CC(C)(C)CCC3(C)C)cn(CCN3CCOCC3)c12` (centres undefined) was run?
Its Ki is 22 nM.

How did the Ki turn out when `COc1cccc2c(C(=O)N[C@@H]3C4(C)CCC(C4)C3(C)C)c(C)n(CCN3CCOCC3)c12` (some centres undefined) was run?
Its Ki is 41 nM.

With `CCc1c(C(=O)N[C@H]2C3(C)CCC(C3)C2(C)C)c2cccc(OC)c2n1CCN1CCOCC1` (some centres undefined) as the molecule, how does the Ki read?
Its Ki is 103 nM.

`COc1cccc2c(C(=O)N[C@@H]3C4(C)CCC(C4)C3(C)C)cn(CCN3CCOCC3)c12` (some centres undefined) was tested. Which Ki did it give?
The Ki was 13 nM.

With `COC(=O)[C@H](Cc1cccc(Cl)c1)NC(=O)c1c(C)n(CCN2CCOCC2)c2c(OC)cccc12` as the molecule, how does the Ki read?
Its Ki is 31 nM.

How did the Ki turn out when `COc1cccc2c(C(=O)NC3C(C)(C)[C@@H]4CC[C@@]3(C)C4)c(C)n(CCN(C)C)c12` (some centres undefined) was run?
Its Ki is 505 nM.

For `COCCn1c(C)c(C(=O)NC2C(C)(C)[C@@H]3CC[C@@]2(C)C3)c2cccc(OC)c21` (some centres undefined), which Ki is on record?
Its Ki is 60 nM.

Which Ki does the source give for `COc1cccc2c(C(=O)N[C@H](C)Cc3ccccc3)c(C)n(CCN3CCOCC3)c12` here?
The Ki was 263 nM.

`COc1cccc2c(C(=O)N[C@@H](Cc3ccccc3)C(C)=O)c(C)n(CCN3CCOCC3)c12` was tested. Which Ki did it give?
The Ki was 8 nM.

For `COc1cccc2c(C(=O)N[C@@H](C)Cc3ccccc3)cn(CCN3CCOCC3)c12`, which Ki is on record?
Its Ki is 71 nM.

For `CO/N=C(\C)[C@H](Cc1ccccc1)NC(=O)c1c(C)n(CCN2CCOCC2)c2c(OC)cccc12`, which Ki is on record?
The Ki was 184 nM.

With `COc1cc(Cl)cc2c(C(=O)N[C@@H]3C4(C)CCC(C4)C3(C)C)c(C)n(CCN3CCOCC3)c12` (some centres undefined) as the molecule, how does the Ki read?
The Ki was 251 nM.

How did the Ki turn out when `CNC(=O)[C@H](Cc1ccccc1)NC(=O)c1c(C)n(CCN2CCOCC2)c2c(OC)cccc12` was run?
Its Ki is 294 nM.

`COc1cccc2c(C(=O)N[C@@H]3C(C)(C)[C@@H]4CC[C@@]3(C)C4)c(C)n(CCN3CCCCC3)c12` was tested. Which Ki did it give?
Its Ki is 89 nM.
